Source: PubChem BioAssay AID588478 (ICCB-Longwood Screening Facility, Harvard Medical School, 2011)
Out of some 330,000 compounds screened, about 1,100 (0.33%) were called active. Shown is part of a subset that was picked to be rich in actives. Values without a mark were called inactive.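 How the source made its calls: active means mean inhibition over replicate wells above about 20% (limit read from the data); inactive means the rest.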

biological target: Ubiquitin carboxyl-terminal hydrolase isozyme L5 (Homo sapiens) (UniProt Q9Y5K5); experiment: inhibitors of human UCH37 deubiquitinase, primary screen, biochemical, Ub-AMC cleavage, fluorescence (AID 588478); details: purified proteasome/UCH37, Ub-AMC cleavage fluorescence; hits give high values; concentration not given here;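 further: 0% = compound-free wells with enzyme and 100% = wells lacking proteasome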
In short: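 system = Proteasome-associated human UCH37 deubiquitinase | amount = 0.15 nM proteasome as dispensed | medium = pH 7.4 Tris-HCl (50 mM) with ovalbumin, ATP-MgCl2, DTT | incubation = 30 min preincubation with enzyme, 25 min cleavage at room temperature | detection = AMC fluorescence 355/460 nm | read-out basis = percent inhibition | controls = no-proteasome and no-compound wells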

Ubiquitin carboxyl-terminal hydrolase isozyme L5 (Homo sapiens), sequence (Q9Y5K5 whole entry, looked up): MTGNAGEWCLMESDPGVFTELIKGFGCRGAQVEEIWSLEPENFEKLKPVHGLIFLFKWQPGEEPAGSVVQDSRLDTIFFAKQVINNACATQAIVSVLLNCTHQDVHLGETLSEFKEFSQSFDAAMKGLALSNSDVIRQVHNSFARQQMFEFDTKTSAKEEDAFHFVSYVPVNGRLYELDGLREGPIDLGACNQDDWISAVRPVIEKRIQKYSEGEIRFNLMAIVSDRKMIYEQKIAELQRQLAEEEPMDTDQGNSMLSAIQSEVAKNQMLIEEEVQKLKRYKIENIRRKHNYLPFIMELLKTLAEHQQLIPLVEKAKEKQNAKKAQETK

Structure (SMILES) | inhibition
CC(=O)NC1CCCN(O)C(=O)C=C(C)CCOC(=O)C(NC(C)=O)CCCN(O)C(=O)C=C(C)CCOC(=O)C(NC(C)=O)CCCN(O)C(=O)C=C(C)CCOC1=O (stereo not drawn) | -0.932%
CCS(=O)(=O)N1CCCC(C(=O)NCCCN(C)Cc2ccccc2)C1 (stereo not drawn) | 29% (active)
CC(=NNc1cc(N2CCOCC2)ncn1)c1ccccc1 | 2.94%
O=C(N[C@@H](Cc1ccccc1)C(=O)OCc1ccccc1)c1nc[nH]c1C(=O)N[C@@H](Cc1ccccc1)C(=O)OCc1ccccc1 | 31.8% (active)
Cc1cc(C)n2nc(C(=O)NN=Cc3cccc(Cl)c3)nc2n1 | 4.88%
Cc1ccc(C=NNC(=O)CNC(=O)COc2ccccc2)o1 | 6.97%
CCOC(=O)c1cccc(NC(=O)CCOc2ccccc2)c1 | 0.512%
C(=NNc1nc(-c2ccccc2)cs1)c1cccs1 | -0.256%
C=CCn1c(=C(C#N)c2nnc3n2CCCCC3)sc(=Cc2ccc(Cl)cc2)c1=O | 8.49%
COc1cc(OC)cc(C(=O)NN=Cc2ccoc2)c1 | 1.2%
CC(=O)CC(CC(=O)NC1CCCCC1)c1ccccc1 (stereo not drawn) | 3.65%
O=[N+]([O-])c1ccc(N(CCO)Cc2ccccc2)c([N+](=O)[O-])c1 | 6.59%
CCCOc1ccc(/C(O)=C2/C(=O)C(=O)N(CCN(C)C)C2c2ccc(OC)c(OC)c2)cc1 (stereo not drawn) | 9.6%
O=C(/C=C/c1ccc(N2CCOCC2)cc1)c1ccccc1 | -0.318%
O=C(CN(Cc1ccccc1)S(=O)(=O)c1ccc2c(c1)OCCO2)NN=Cc1cccc(Br)c1 | 0.583%
O=S1(=O)CCC(=NNc2ccc(C(F)(F)F)cn2)c2cc(F)ccc21 | 0.609%
O=[N+]([O-])c1ccc2c(c1)Nc1nc3ccccc3nc1N2 | 0.978%
COc1ccc(S(=O)(=O)/N=C2\C=C(NS(=O)(=O)c3ccccc3)C(=O)c3ccccc32)cc1 | 39.6% (active)
Cc1cc(N2C(=O)C(=O)/C(=C(/O)c3ccccc3)C2c2cccc(Br)c2)no1 (stereo not drawn) | 21.7% (active)
Clc1ccc(-c2csc(NN=Cc3cccnc3)n2)cc1 | 7.34%

Structure (SMILES) | inhibition
COc1ccc(Br)cc1C=Nn1c(COc2ccccc2)n[nH]c1=S | 3.72%
CCOc1cc(C=NNC(=O)C(N)=O)cc(Br)c1O | 13.3%
CC(=O)NC(=S)Nc1ccc(NC(=S)NC(=O)c2ccc([N+](=O)[O-])cc2)cc1 | 5.88%
Cc1ccc(NC(=O)ON=Cc2ccc(F)cc2)cc1 | 5.21%
COc1cccc(/C=C/C(=O)OCC(=O)N2CCN(c3ccccc3)CC2)c1 | -11.1%
Cc1cc(=O)n2nc(N3CCC(C(=O)Nc4c(F)c(F)c(F)c(F)c4F)CC3)sc2n1 | -5.44%
S=c1[nH]nc(-c2ccccc2)n1N=Cc1ccc(-c2ccccc2Cl)o1 | 5.56%
S=c1[nH]nc(-c2cccc(Cl)c2)n1N=Cc1ccc(-c2ccccc2Br)o1 | 8%
CCN1C[C@@H]2[C@@H]3C(=O)N(Cc4ccccc4)C(=O)[C@@H]3[C@](Cc3ccccc3)(C(=O)OC)N2C1=NC1CCCCC1 | -0.224%
CN(C)C=Nc1sc2c(c1C#N)CCC2 | 9.38%
O=C1Nc2ccc([N+](=O)[O-])cc2C1=Nc1cccc(CO)c1 | 55.8% (active)
Cc1ccc(C=NN2CCN(Cc3ccccc3)CC2)o1 | 1.82%
CC(=NNC(=S)NC(C)C)c1ccc(Cl)s1 | 8.08%
COc1ccc(Cn2nnc3c(=O)[nH]c(C4CCN(C(=O)c5ccccc5Cl)CC4)nc32)cc1 | 35.6% (active)
CC(CC(=O)Nc1cc(C)ccn1)=NNC(=O)c1cccc(C)c1O | -6.85%
COc1ccccc1/C=C/C=NN1CCN(Cc2ccc(Cl)cc2)CC1 | 5.57%
COc1ccc(C(C)=NNC(=O)CN(c2ccc(OC)cc2)S(=O)(=O)c2ccccc2)cc1 | 3.13%
CC(=N/N=C1/NC(=O)C(CC(=O)NCc2ccccc2)S1)C(C)C (stereo not drawn) | 3.63%
CCOC(=O)N1CCN(C(=O)C(C)NC(=O)c2ccco2)CC1 (stereo not drawn) | 1.14%
Cc1[nH][nH]c(=O)c1C(c1ccc(-c2ccc(Cl)cc2)o1)c1c(C)[nH][nH]c1=O | 42.6% (active)

Structure (SMILES) | inhibition
Oc1ccc(N=Nc2nccs2)c(O)c1 | 24.4% (active)
COc1cccc(C=NNc2cc(-n3nc(C)cc3-c3ccccc3)ncn2)c1O | 3.24%
Cc1cc(=O)n2nc(N3CCCC(C(=O)NCCC4=CCCCC4)C3)sc2n1 (stereo not drawn) | 4.22%
O=C(O)c1ccc2c(c1)C(=O)N(NC(=O)c1ccc(O)cc1)C2=O | 7.31%
CC(=O)Oc1ccc2c(c1)C(=O)c1ccccc1C2=O | 6.5%
Cc1nn(C)c(C(=O)NN=Cc2cccnc2)c1Cl | 1.1%
CCOc1cc(C=NO)ccc1OS(=O)(=O)c1ccc(C)cc1 | -0.715%
O=C(O)c1cc(C(=O)O)cc(-c2ccc(C=c3sc4nc5ccccc5n4c3=O)o2)c1 | 22.2% (active)
CN=C1C=C/C(=N/N=c2\ccn(O)cc2C)C=C1C | 23.6% (active)
Cc1nnsc1C(=O)NN=Cc1ccccc1 | -1.09%
CC(C)(C)OC(=O)CNC(=O)c1[nH]cnc1C(=O)N[C@@H](Cc1ccccc1)C(=O)OCc1ccccc1 | 0.224%
Cc1ccc(N2C(=O)CC(Sc3ncn[nH]3)C2=O)cc1 (stereo not drawn) | 5.88%
COCCN1C=C2C(=O)C(C)(OC(=O)C3CCCC3)C(=O)C=C2C=C1c1ccsc1 (stereo not drawn) | 46.2% (active)
CCN1C[C@@H]2[C@@H]3C(=O)N(C)C(=O)[C@@H]3[C@](C)(C1=O)N2C(=O)c1ccccc1 | 1.29%
COc1ccc(CCNC(=O)CSc2nc(C)nc3c2oc2ccccc23)cc1OC | 1.13%
N#C/C(=C\c1ccc(N2CCOCC2)o1)C(=O)N1CCOCC1 | 15.4%
O=C1c2ccccc2NC(c2ccco2)N1N=Cc1ccco1 (stereo not drawn) | -3.31%
CCOC(=O)c1c(C)nc(-c2ccccc2)nc1NC(=O)C(C)C | 2.52%
